In ChEMBL document CHEMBL1122758, “Studies of the mode of action of antitumor triazenes and triazines. 6. 1-Aryl-3-(hydroxymethyl)-3-methyltriazenes: synthesis, chemistry, and antitumor properties” (J Med Chem, 1984):
Blank lines part the entries; values can stand above or below the molecule they belong to.

Legend:
[1] = In vitro biological stability and half-life was measured in Earl's buffer at a pH 7.4 of at 37 degree Centigrade; format: physicochemical
How it was run: (§1)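 Decomposition was tracked by UV spectroscopy as the fall in absorbance over time at the compound's λmax. Half-life came from the slope of a log plot of extent of decomposition against time, assuming first-order kinetics. Line 4 used Earl's buffer (NaCl, NaHCO3, glucose, KCl, NaH2PO4, HCl to pH 7.4). Lines 5-11 used Sorensen's phosphate buffer, with KH2PO4 and Na2HPO4 mixed to the stated pH.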

[2] = tested on: Mus musculus; assay: Compound was evaluated in vivo for antitumor activity against TLX5S Lymphoma implanted mice and percentage increase in life span (%ILS(T/C)) was reported at a optimal dose of 20 mg/Kg; format: functional
[3] = In vitro biological stability and half-life was measured in phosphate buffer at a pH of 7.4 at 37 degree Centigrade; format: physicochemical; conditions: pH 7.4; how it was run: as §1
[4] = In vitro biological stability and half-life was measured in phosphate buffer at a pH 7.5 of at 25 degree Centigrade; format: physicochemical; how it was run: as §1
[5] = In vitro biological stability and half-life was measured by HPLC in TRIS buffer at a pH of 7.4 at 37 degree Centigrade; format: physicochemical; conditions: pH 7.4
How it was run: (§2)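 Triazene incubated at 100 µg mL-1 in closed containers at 37 °C in pH 7.4 buffer: Earl's (NaCl, NaHCO3, glucose, KCl, NaH2PO4, HCl-adjusted) for line 1; 0.01 M Tris, HCl-adjusted, for line 2; Sorensen's KH2PO4/Na2HPO4 phosphate for line 3. Remaining triazene was followed by HPLC with 30% aqueous acetonitrile plus 0.1% diethylamine at 2 mL/min, and UV detection at the compound's λmax.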

[6] = In vitro biological stability and half-life was measured by HPLC in phosphate buffer at a pH of 7.4 at 37 degree Centigrade; format: physicochemical; conditions: pH 7.4; how it was run: as §2
[7] = In vitro biological stability and half-life was measured by HPLC in Earl's buffer at a pH of 7.4 at 37 degree Centigrade; format: physicochemical; conditions: pH 7.4; how it was run: as §2
[8] = In vitro biological stability and half-life was measured in phosphate buffer at a pH of 7.5 at 25 degree Centigrade; format: physicochemical; conditions: pH 7.5; how it was run: as §1
[9] = In vitro biological stability and half-life was measured in phosphate buffer at a pH of 2.5 at 37 degree Centigrade; format: physicochemical; conditions: pH 2.5; how it was run: as §1
[10] = tested on: Mus musculus; assay: Compound was evaluated in vivo for antitumor activity against TLX5R Lymphoma implanted mice and percentage increase in life span (%ILS(T/C)) was reported at a optimal dose of 20 mg/Kg five times daily.; format: functional
[11] = In vitro biological stability and half-life was measured in phosphate buffer at a pH of 4.5 at 37 degree Centigrade; format: physicochemical; conditions: pH 4.5; how it was run: as §1
[12] = In vitro biological stability and half-life was measured in phosphate buffer at a pH of 3.5 at 37 degree Centigrade; format: physicochemical; conditions: pH 3.5; how it was run: as §1
[13] = In vitro biological stability and half-life was measured in phosphate buffer at a pH of 5.2 at 37 degree Centigrade; format: physicochemical; conditions: pH 5.2; how it was run: as §1
[14] = tested on: Mus musculus; assay: Compound was evaluated in vivo for antitumor activity against TLX5R Lymphoma implanted mice and percentage increase in life span (%ILS(T/C)) was reported at a optimal dose of 5 mg/Kg five times daily

- half-life [1]: 18.3 min
Compound: CCN=NNc1ccc(C#N)cc1

Compound: CC(=O)c1ccc(/N=N/N(C)CO)cc1
- ILS (T/C) [2]: 72%
- half-life [3]: 14.5 min

- half-life [1]: 99 min
Compound: CN=NNc1ccc(C#N)cc1

- half-life [4]: 9 min
Compound: CCN=NNc1ccc(C(=O)OC)cc1

Compound: CN(CO)/N=N/c1ccc(C(N)=O)cc1
- ILS (T/C) [2]: 62%

- half-life [3]: 13.8 min
- half-life [5]: 36.2 min
- half-life [6]: 15.1 min
- half-life [7]: 66.6 min
Compound: CN=NNc1ccc(C(C)=O)cc1

Compound: COC(=O)c1ccc(/N=N/N(C)COC(=O)c2ccccc2)cc1
- ILS (T/C) [2]: 31%
- half-life [8]: 26.5 min

- half-life [3]: 3.5 min
Compound: C/N=N/Nc1ccccc1

- half-life [7]: 15.1 min
Compound: CCN=NNc1ccc(C(C)=O)cc1

Compound: CC(=O)c1ccc(/N=N/N(C)C)cc1
- ILS (T/C) [2]: 65%
- half-life [3]: > 1440 min
- half-life [9]: 1.23 min
- ILS (T/C) [10]: 0%
- half-life [11]: 108 min
- half-life [12]: 11.8 min
- half-life [13]: > 1440 min

Compound: CN/N=N/c1ccc(C(=O)OC)cc1
- ILS (T/C) [2]: 87%
- half-life [8]: 35 min
- half-life [3]: 12.1 min
- ILS (T/C) [10]: 4%

- half-life [4]: 7 min
Compound: CCN(CO)N=Nc1ccc(C(=O)OC)cc1

Compound: COC(=O)c1ccc(/N=N/N(C)C)cc1
- ILS (T/C) [2]: 58%
- half-life [8]: > 1440 min
- ILS (T/C) [10]: 0%

Compound: COC(=O)c1ccc(/N=N/N(C)CO)cc1
- ILS (T/C) [2]: 120%
- ILS (T/C) [14]: 0%
- half-life [8]: 22 min
- half-life [3]: 12.6 min

Compound: CCN(CO)/N=N/c1ccc(C#N)cc1
- ILS (T/C) [2]: 0%

Compound: CN(CO)/N=N/c1ccc(C#N)cc1
- ILS (T/C) [2]: 54%
